ChEMBL document CHEMBL1133629, “Cholic acid derivatives as 1,2,4,5-tetraoxane carriers: structure and antimalarial and antiproliferative activity” (J Med Chem, 2000)

Assays:
CCRF-CEM = assay: Antiproliferative activity as Growth inhibition in CCRF-CEM Leukemia cell line; type: functional; details: Homo sapiens
Outline: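 NCI 60-cell-line screen: 48-h continuous drug exposure, growth measured by sulforhodamine B protein assay. GI50 is the interpolated concentration giving +50 percentage growth.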

[1] = Selectivity, ratio of PHA-stimulated PBMC to D6 clone; type: functional
[2] = Cytotoxic activity against phytohemagglutininin (PHA)-stimulated peripheral blood mononuclear cells (PBMC) inhibition; type: functional; details: Homo sapiens; read-out: Cytotoxicity IC50
Outline: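 PBMC were isolated from heparinized blood of three healthy volunteers by density-gradient centrifugation and seeded at 100 000 cells/well in RPMI-based medium. Stimulated cultures received PHA at 5 µg/mL final; non-stimulated cultures received none. Compound dilutions were added 2 h later in triplicate, with medium-only controls. IC50 was determined for each donor.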

Plasmodium falciparum [3] = assay: Antimalarial activity against Plasmodium falciparum African D6; type: functional, organism-based
Outline: (§1)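 P. falciparum clones in human erythrocytes at 0.2% parasitemia and 1% hematocrit, in RPMI-1640 without folate or PABA plus 10% heat-inactivated human plasma. Compounds were diluted 2-fold 11 times ([…] range). Incubation was at 37 °C under 5% CO2/5% O2/90% N2, with [3H]hypoxanthine added at 42 h and 24 h further (66 h total). Cells were freeze-lysed, harvested and scintillation-counted; IC50 by nonlinear logistic dose-response fit.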

[4] = Antiproliferative activity in Fem-X of Human melanoma; type: functional
Outline: (§2)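 Cells were maintained as monolayers at 37 °C, 5% CO2, in RPMI-1640 with 10% heat-inactivated FBS, 25 mM Hepes, pH 7.2. They were seeded at 2000 cells/well in triplicate, and five concentrations were added 20 h later from 8 mM DMSO stocks; DMSO-only controls. MTT was added at 72 h for 4 h, then SDS/HCl, with OD570 read the next day. Blank-corrected survival vs control; IC50 = 50% survival inhibition.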

HeLa = assay: Antiproliferative activity in HeLa cells of Human cervix carcinoma; type: functional, cell-based; outline: as §2
Plasmodium falciparum [5] = assay: Antimalarial activity in Plasmodium falciparum Indochina W2; type: functional, organism-based; outline: as §1
[6] = Selectivity, ratio of PHA-stimulated PBMC to PBMC; type: functional
FM3A = assay: Antiproliferative activity in Mouse mammary tumor FM3A; type: functional, cell-based
Plasmodium falciparum [7] = assay: Antimalarial activity in Plasmodium falciparum FCR3; type: functional, organism-based

**Q.** Which GI50 (CCRF-CEM) does the source give for `CCCNC(=O)CCC(C)[C@H]1CC[C@H]2[C@@H]3[C@H](OC(C)=O)C[C@@H]4C[C@]5(CC[C@]4(C)[C@H]3C[C@H](OC(C)=O)[C@]12C)OO[C@]1(CC[C@@]2(C)[C@H](C[C@@H](OC(C)=O)[C@@H]3[C@@H]2C[C@H](OC(C)=O)[C@]2(C)[C@@H](C(C)CCC(=O)NCCC)CC[C@@H]32)C1)OO5` (some centres not stated) here?
**A.** 0.1 µM

**Q.** And the Ratio [1]?
**A.** 12500

**Q.** And the CC50 [2]?
**A.** 251 µM

**Q.** And the IC50 (Plasmodium falciparum [3])?
**A.** 0.0201 µM

**Q.** And the IC50 [4]?
**A.** 94 µM

**Q.** And the IC50 (HeLa; Homo sapiens, HeLa)?
**A.** 0.166 µM

**Q.** What about the IC50 (Plasmodium falciparum [5]) of the same compound?
**A.** 0.0301 µM

**Q.** What about the Ratio [6] of the same compound?
**A.** >15900

**Q.** For `CCCNC(=O)CCC(C)[C@H]1CC[C@H]2[C@@H]3[C@H](OC(C)=O)C[C@@H]4C[C@]5(CC[C@]4(C)[C@H]3C[C@H](OC(C)=O)[C@]12C)OO[C@@]1(CC[C@@]2(C)[C@H](C[C@@H](OC(C)=O)[C@@H]3[C@@H]2C[C@H](OC(C)=O)[C@]2(C)[C@@H](C(C)CCC(=O)NCCC)CC[C@@H]32)C1)OO5` (some centres not stated), which Ratio [1] is on record?
**A.** 10333

**Q.** What about the CC50 [2] of the same compound?
**A.** 96 µM

**Q.** And the IC50 (Plasmodium falciparum [3])?
**A.** 0.00929 µM

**Q.** What about the IC50 [4] of the same compound?
**A.** 23 µM

**Q.** And the IC50 (HeLa; Homo sapiens, HeLa)?
**A.** 33 µM

**Q.** And the IC50 (Plasmodium falciparum [5])?
**A.** 0.0604 µM

**Q.** What about the Ratio [6] of the same compound?
**A.** >10700

**Q.** For `COC(=O)CCC(C)[C@H]1CC[C@H]2[C@@H]3[C@H](OC(C)=O)C[C@@H]4C[C@]5(CC[C@]4(C)[C@H]3C[C@H](OC(C)=O)[C@]12C)OO[C@]1(CC[C@@]2(C)[C@H](C[C@@H](OC(C)=O)[C@@H]3[C@@H]2C[C@H](OC(C)=O)[C@]2(C)[C@@H](C(C)CCC(=O)OC)CC[C@@H]32)C1)OO5` (some centres not stated), which IC50 (Plasmodium falciparum [3]) is on record?
**A.** > 0.096 µM

**Q.** And the IC50 [4]?
**A.** 19.5 µM

**Q.** What about the IC50 (HeLa; Homo sapiens, HeLa) of the same compound?
**A.** 20.5 µM

**Q.** And the IC50 (Plasmodium falciparum [5])?
**A.** > 0.096 µM

**Q.** Which IC50 (Plasmodium falciparum [3]) does the source give for `CC(=O)O[C@H]1C[C@H]2[C@@H]([C@H](OC(C)=O)C[C@@H]3C[C@]4(CC[C@@]32C)OO[C@]2(CC[C@@]3(C)[C@H](C[C@@H](OC(C)=O)[C@@H]5[C@@H]3C[C@H](OC(C)=O)[C@]3(C)[C@@H](C(C)CCC(N)=O)CC[C@@H]53)C2)OO4)[C@@H]2CC[C@H](C(C)CCC(N)=O)[C@@]12C` (some centres not stated) here?
**A.** 0.129 µM

**Q.** And the IC50 [4]?
**A.** 6.2 µM

**Q.** And the IC50 (HeLa; Homo sapiens, HeLa)?
**A.** 6 µM

**Q.** What about the IC50 (Plasmodium falciparum [5]) of the same compound?
**A.** 0.0593 µM

**Q.** Which IC50 (HeLa; hela) does the source give for CISPLATIN here?
**A.** 0.0035 µM

**Q.** With `CC(=O)O[C@H]1C[C@H]2[C@@H]([C@H](OC(C)=O)C[C@@H]3C[C@]4(CC[C@@]32C)OO[C@]2(CC[C@@]3(C)[C@H](C[C@@H](OC(C)=O)[C@@H]5[C@@H]3C[C@H](OC(C)=O)[C@]3(C)[C@@H](C(C)CCC(=O)O)CC[C@@H]53)C2)OO4)[C@@H]2CC[C@H](C(C)CCC(=O)O)[C@@]12C` (some centres not stated) as the compound, how does the IC50 (Plasmodium falciparum [3]) read?
**A.** > 0.099 µM

**Q.** What about the IC50 [4] of the same compound?
**A.** 0.0076 µM

**Q.** What about the IC50 (HeLa; Homo sapiens, HeLa) of the same compound?
**A.** 0.0092 µM

**Q.** And the IC50 (Plasmodium falciparum [5])?
**A.** > 0.099 µM

**Q.** With `CC(=O)O[C@H]1C[C@H]2[C@@H]([C@H](OC(C)=O)C[C@@H]3C[C@]4(CC[C@@]32C)OO[C@@]2(CC[C@@]3(C)[C@H](C[C@@H](OC(C)=O)[C@@H]5[C@@H]3C[C@H](OC(C)=O)[C@]3(C)[C@@H](C(C)CCC(N)=O)CC[C@@H]53)C2)OO4)[C@@H]2CC[C@H](C(C)CCC(N)=O)[C@@]12C` (some centres not stated) as the compound, how does the GI50 (CCRF-CEM) read?
**A.** 0.97 µM

**Q.** And the IC50 (Plasmodium falciparum [3])?
**A.** 0.0237 µM

**Q.** What about the IC50 [4] of the same compound?
**A.** 3.1 µM

**Q.** What about the IC50 (HeLa; Homo sapiens, HeLa) of the same compound?
**A.** 3.7 µM

**Q.** What about the IC50 (Plasmodium falciparum [5]) of the same compound?
**A.** 0.0188 µM

**Q.** What does the source list for `COC(=O)CCC(C)[C@H]1CC[C@H]2[C@@H]3[C@H](OC(C)=O)C[C@@H]4C[C@]5(CC[C@]4(C)[C@H]3C[C@H](OC(C)=O)[C@]12C)OO[C@@]1(CC[C@@]2(C)[C@H](C[C@@H](OC(C)=O)[C@@H]3[C@@H]2C[C@H](OC(C)=O)[C@]2(C)[C@@H](C(C)CCC(=O)OC)CC[C@@H]32)C1)OO5` (some centres not stated)?
**A.** GI50 (CCRF-CEM): 14.8 µM; IC50 (Plasmodium falciparum [3]): > 0.096 µM; IC50 [4]: > 29 µM; IC50 (HeLa; Homo sapiens, HeLa): > 29 µM; IC50 (Plasmodium falciparum [5]): > 0.096 µM

**Q.** Which results are given for `CC(=O)O[C@H]1C[C@H]2[C@@H]([C@H](OC(C)=O)C[C@@H]3C[C@]4(CC[C@@]32C)OO[C@@]2(CC[C@@]3(C)[C@H](C[C@@H](OC(C)=O)[C@@H]5[C@@H]3C[C@H](OC(C)=O)[C@]3(C)[C@@H](C(C)CCC(=O)O)CC[C@@H]53)C2)OO4)[C@@H]2CC[C@H](C(C)CCC(=O)O)[C@@]12C` (some centres not stated)?
**A.** GI50 (CCRF-CEM): 0.0012 µM; IC50 (Plasmodium falciparum [3]): > 0.099 µM; IC50 [4]: 0.0042 µM; IC50 (HeLa; Homo sapiens, HeLa): 0.0052 µM; IC50 (Plasmodium falciparum [5]): > 0.099 µM

**Q.** For `C[C@@H]1CC[C@H]2[C@@H](C)C(=O)O[C@@H]3O[C@@]4(C)CC[C@@H]1[C@]32OO4` [ARTEMISININ], which EC50 (FM3A) is on record?
**A.** 10 µM

**Q.** And the IC50 (Plasmodium falciparum [3])?
**A.** 0.0086 µM

**Q.** What about the IC50 (Plasmodium falciparum [5]) of the same compound?
**A.** 0.0073 µM

**Q.** What about the EC50 (Plasmodium falciparum [7]) of the same compound?
**A.** 0.0078 µM
